Data set [1] has as its system NIH3T3 cells. Briefly: CCK8 anti-proliferative assay, mouse fibroblast cell line. In kind it is cell-based. Particulars: for IC50: CCK8; for inhibition at 500 µM: NIH3T3, read-out: Inhibition% @ 0.5 mM; for inhibition at 1000 µM: NIH3T3, read-out: Inhibition% @ 1 mM; for proliferation (fixed cell morphology): NHI3T3, 0.050 mM for 24 h. The method, boiled down: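 NIH3T3 cells in F12K/DMEM with 10% heat-inactivated FBS and penicillin/streptomycin. Log-phase cells seeded at 5 × 10^3 cells/well for 24 h, then exposed to a range of test-compound concentrations for 72 h. Single-point inhibition taken at 1 mM and 0.5 mM. CCK8 added for 1–4 h; absorbance read at 450 nm. IC50 by curve fitting; mean (±SD) of ≥3 independent determinations.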

A further data set has as its system HFL1. Kind of data set: CCK8 antiproliferative assay, human fibroblast cell line. The conditions noted are these: for proliferation (fixed cell morphology): HFL1, 0.050 mM for 24 h; for IC50: Homo sapiens, HFL1. Format: cell-based. The procedure, abridged:
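HFL1 human fibroblasts grown in F12K/DMEM with 10% heat-inactivated FBS and penicillin/streptomycin. Cells treated with test compound for 48 h, and viability read by CCK8 absorbance at 450 nm. Curve fitting gave IC50. For morphology, cells were treated for 24 h, fixed, and imaged by light microscopy with a 10× objective.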
Background: Tetrazolium dyes change colour on reduction, which living cells bring about.

A further data set has as its system NHI3T3 cells. Briefly: Transwell / cell migration assay. Format: cell-based, mouse.
A further data set deals with E-cadherin. Briefly: Immunofluorescence, E-cadherin expression. Format: cell-based, mouse. The conditions noted are these: NHI3T3 cells, TGF-β1 (10 ng mL^−1) and 9d (50 μM).
For another data set, the system named is α-SMA. Briefly: Immunofluorescence, α-SMA expression. In kind it is cell-based, mouse. Particulars: NHI3T3 cells, TGF-β1 (10 ng mL^−1) and 9d (50 μM). The procedure, abridged: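 NIH3T3 cells grown on coverslips and co-treated with TGF-β1 (10 ng mL−1) and test compound (50 μM) for 24 h. Fixed in 4% paraformaldehyde, then incubated with primary anti-α-SMA overnight at 4 °C. Detected with FITC-conjugated anti-rabbit IgG; nuclei stained with DAPI. Imaged by confocal microscopy; two technical replicates, three biological repeats.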

The subject of a further data set is KM mice. Kind of data set: Acute toxicity experiment and histopathologic examination. Format: in vivo. The conditions noted are these: caudal vein injection, 100/150/300 mg kg^−1.
The nature of a further data set: Solubility in water. In kind it is physicochemical. The conditions noted are these: compared with 11a and 11b.
Data set [2] deals with NIH3T3 cells. The conditions noted are these: pirfenidone, reported in the literature; cited from earlier work.
For data set [3] the following is noted: clinical trials, after administration of pirfenidone; cited from earlier work.
The mark [4] stands for this setting: Mus musculus, NIH3T3, NIH3T3 cells, averages ±SD of at least three determinations.
[5] abbreviates: Mus musculus, NIH3T3, NIH3T3 cells.

The values that follow come from paper PMC9102048 (RSC Advances, 2022).

Where two headings read alike, the source gives them in different places.

As usually defined, the IC50 is the concentration at which inhibition is half-maximal. What is called inhibition is the share of the control response that was lost under treatment. In the data set with NIH3T3 cells [1] (setting [4]), `CN1CCN(CC(=O)Nc2ccc(Cn3cc(C(F)(F)F)ccc3=O)cc2)CC1` [Compound 10a, 2-(4-Methylpiperazin-1-yl)-N-(4-((2-oxo-5-(trifluoromethyl)pyridin-1(2H)-yl)methyl)phenyl)acetamide] yielded an IC50 of 246.3 ± 1.8 µM. Besides, in the data set on NIH3T3 cells [1] (Mus musculus), the inhibition at 500 µM turned out to be 66.5% and the inhibition at 1000 µM amounted to 87.7%.

As to `CC(=O)N(C(C)=O)c1ccc(Cn2cc(C)ccc2=O)cc1` [Compound 9d, N-Acetyl-N-(4-((5-methyl-2-oxopyridin-1(2H)-yl)methyl)phenyl)acetamide], the IC50 with NIH3T3 cells [1] (setting [5]) amounted to 69 µM; in the data set on NIH3T3 cells [1] (setting [4]) it was 69.1 ± 2.7 µM; in the data set with HFL1 it was 35 µM. The inhibition at 500 µM in the data set with NIH3T3 cells [1] (Mus musculus) came to 88.4%. In the data set with NIH3T3 cells [1] (Mus musculus), the inhibition at 1000 µM is 98.7%. For the same molecule, the “proliferation (fixed cell morphology)” value with NIH3T3 cells [1] and in the data set on HFL1 was “effectively inhibited” throughout. Further, the “times the anti-fibrosis activity of pirfenidone” value in the data set with NIH3T3 cells [1] (relative to pirfenidone IC50 2.75 mM) is on record as “more than 40 times”. The “3T3 cell migration (transwell)” value with NHI3T3 cells (9d 50 μM) is “markedly inhibited”. Also, the “cell migration OD value” in the data set with NHI3T3 cells (9d + TGF-β1, OD value of the control is 1.0, TGF-β1 alone about 1.7) is listed as “about 0.8”; in the data set on NHI3T3 cells (9d alone, 50 μM, OD value of the control is 1.0), “about 0.35”. Besides, in the data set on E-cadherin, the “expression of E-cadherin” value is “reversed after 9d treatment, higher than the control group”. Also, the “expression of α-SMA” value in the data set on α-SMA is “decreased”. Also, the “histopathology (H&E) of liver, kidney, heart, spleen” value in the data set on KM mice was “no pathological abnormalities such as inflammation, injury and necrosis”. In the data set “Solubility in water”, the solubility in water result is listed as “good solubility in water”.

In the case of `CN(C)CC(=O)Nc1ccc(-n2cc(C(F)(F)F)ccc2=O)cc1` [Compound 5b, 2-(Dimethylamino)-N-(4-(2-oxo-5-(trifluoromethyl)pyridin-1(2H)-yl)phenyl)acetamide], the IC50 in the data set with NIH3T3 cells [1] (setting [4]) was over 500 µM. For the same molecule, in the data set with NIH3T3 cells [1] (Mus musculus), the inhibition at 500 µM was 34.2% and the inhibition at 1000 µM was found to be 45.8%.

Take `Cc1ccc(=O)n(-c2ccc(NC(=O)[C@@H](C)N(C)C)cc2)c1` [Compound 5c, (R)-2-(Dimethylamino)-N-(4-(5-methyl-2-oxopyridin-1(2H)-yl)phenyl)propanamide]: the IC50 with NIH3T3 cells [1] (setting [5]) is 490 µM; in the data set on NIH3T3 cells [1] (setting [4]), 490.2 ± 2.7 µM. In addition, in the data set on NIH3T3 cells [1] (Mus musculus), the inhibition at 500 µM came to 26.8%. In addition, the inhibition at 1000 µM in the data set on NIH3T3 cells [1] (Mus musculus) was determined as 52.9%.

In the case of `CC(=O)N(C(C)=O)c1ccc(Cn2cc(C(F)(F)F)ccc2=O)cc1` [Compound 9b, N-Acetyl-N-(4-((2-oxo-5-(trifluoromethyl)pyridin-1(2H)-yl)methyl)phenyl)acetamide], the IC50 in the data set on NIH3T3 cells [1] (setting [5]) amounted to 87 µM; with NIH3T3 cells [1] (setting [4]), 87.5 ± 0.7 µM; in the data set with HFL1, 48 µM. Moreover, the inhibition at 500 µM in the data set on NIH3T3 cells [1] (Mus musculus) was found to be 80.6%. The inhibition at 1000 µM with NIH3T3 cells [1] (Mus musculus) worked out at 90.5%. For the same molecule, the “proliferation (fixed cell morphology)” value in the data set with NIH3T3 cells [1] and in the data set on HFL1 was “effectively inhibited” throughout. Also, the solubility in water result in “Solubility in water” is given as “good solubility in water”.

Consider `CC(=O)Nc1ccc(-n2cc(C(F)(F)F)ccc2=O)cc1` [Compound 4a, N-(4-(2-oxo-5-(Trifluoromethyl)pyridin-1(2H)-yl)phenyl)acetamide], for which the IC50 in the data set on NIH3T3 cells [1] (setting [4]) was over 1000 µM. Further, in the data set with NIH3T3 cells [1] (Mus musculus), the inhibition at 500 µM turned out to be 10.4% and the inhibition at 1000 µM stood at 32.6%.

With “1-Benzyl-5-(trifluoromethyl)pyridin-2(1H)-one [Compound 7a]”, the “Inhibition% @ 0.5 mM” value with NIH3T3 cells [1] (NIH3T3 cells, CCK8, 0.5 mM) stood at 20.58%. Besides, the “Inhibition% @ 1 mM” value in the data set with NIH3T3 cells [1] (NIH3T3 cells, CCK8, 1 mM) came out at 40.95%. Besides, the IC50 with NIH3T3 cells [1] (NIH3T3 cells, averages ±SD of at least three determinations) is over 500 µM.

With `CN1CCN(CC(=O)Nc2ccc(-n3cc(C(F)(F)F)ccc3=O)cc2)CC1` [Compound 5a, 2-(4-Methylpiperazin-1-yl)-N-(4-(2-oxo-5-(trifluoromethyl)pyridin-1(2H)-yl)phenyl)acetamide], the IC50 in the data set with NIH3T3 cells [1] (setting [4]) was determined as 341 ± 7.3 µM. Besides, in the data set on NIH3T3 cells [1] (Mus musculus), the inhibition at 500 µM is 51.8% and the inhibition at 1000 µM is 62.4%.

Turning to `CN(C)CC(=O)Nc1ccc(Cn2cc(C(F)(F)F)ccc2=O)cc1` [Compound 10d, 2-(Dimethylamino)-N-(4-((2-oxo-5-(trifluoromethyl)pyridin-1(2H)-yl)methyl)phenyl)acetamide], in the data set with NIH3T3 cells [1] (setting [4]), the IC50 came to 273.1 ± 1.5 µM. In the data set on NIH3T3 cells [1] (Mus musculus), the inhibition at 500 µM is 52.4% and the inhibition at 1000 µM was found to be 71.3%.

For the molecule `CC(=O)Nc1ccc(-n2cc(C)ccc2=O)cc1` [Compound 4b, N-(4-(5-Methyl-2-oxopyridin-1(2H)-yl)phenyl)acetamide], the IC50 in the data set with NIH3T3 cells [1] (setting [4]) was over 1000 µM. For the same molecule, in the data set on NIH3T3 cells [1] (Mus musculus), the inhibition at 500 µM was 1.3% and the inhibition at 1000 µM amounted to 25.7%.

In the data set with NIH3T3 cells [1] (setting [4]), `Cc1ccc(=O)n(-c2ccccc2)c1` [pirfenidone, 5-methyl-1-phenyl-2[1H]-pyridone, reference compound] yielded an IC50 of over 1000 µM. In the data set on NIH3T3 cells [1] (Mus musculus), the inhibition at 500 µM is 17.9% and the inhibition at 1000 µM stood at 35.7%. Further, the IC50 in the data set with NIH3T3 cells [2] is 2750 µM. The incidence of photo-sensitivity in data set [3] is listed as 51.7%.

For the molecule `CC(=O)N(C)c1ccc(Cn2cc(C)ccc2=O)cc1` [Compound 11b, N-Methyl-N-(4-((5-methyl-2-oxopyridin-1(2H)-yl)methyl)phenyl)acetamide], in the data set on NIH3T3 cells [1] (setting [4]), the IC50 stood at 140 ± 9.8 µM. Further, in the data set on NIH3T3 cells [1] (Mus musculus), the inhibition at 500 µM came to 66.7% and the inhibition at 1000 µM came to 79.4%.

Consider “TGF-β1: recombinant TGF-β1, key fibrogenic factor used to induce epithelial–mesenchymal transition and cell migration [reference compound]”, for which, in the data set on NHI3T3 cells (TGF-β1 alone, OD value of the control is 1.0), the “cell migration OD value” was “about 1.7”.

For `CC(=O)Nc1ccc(Cn2cc(C)ccc2=O)cc1` [Compound 9c, N-(4-((5-Methyl-2-oxopyridin-1(2H)-yl)methyl)phenyl)acetamide], the IC50 with NIH3T3 cells [1] (setting [4]) was found to be 113 ± 1.9 µM. Besides, in the data set with NIH3T3 cells [1] (Mus musculus), the inhibition at 500 µM came out at 72.5% and the inhibition at 1000 µM amounted to 89%.

For `CC(=O)Nc1ccc(Cn2cc(C(F)(F)F)ccc2=O)cc1` [Compound 9a, N-(4-((2-oxo-5-(Trifluoromethyl)pyridin-1(2H)-yl)methyl)phenyl)acetamide], in the data set on NIH3T3 cells [1] (setting [4]), the IC50 is 132 ± 2.3 µM. Further, in the data set on NIH3T3 cells [1] (Mus musculus), the inhibition at 500 µM stood at 68.4% and the inhibition at 1000 µM was 86.2%.

The molecule `CC(=O)N(C)c1ccc(Cn2cc(C(F)(F)F)ccc2=O)cc1` [Compound 11a, N-Methyl-N-(4-((2-oxo-5-(trifluoromethyl)pyridin-1(2H)-yl)methyl)phenyl)acetamide] came in with an IC50 in the data set with NIH3T3 cells [1] (setting [4]) of 146 ± 5.5 µM. Further, in the data set with NIH3T3 cells [1] (Mus musculus), the inhibition at 500 µM was 67.9% and the inhibition at 1000 µM is 78.5%.
